Measured values as given in ChEMBL document CHEMBL4765248, “Design, synthesis, biological evaluation and molecular docking study of novel thieno[3,2-d]pyrimidine derivatives as potent FAK inhibitors” (Eur J Med Chem, 2020).
pIC50: −log10 of the molar value.

Assays:
[1] = test system: A549; experiment: Antiproliferative activity against human A549 cells assessed as cell viability at 2.5 uM measured after 24 hrs by MTT assay (reference value: 100%); type: functional; conditions: read-out: Activity
[2] = test system: MDA-MB-231; experiment: Induction of apoptosis in human MDA-MB-231 cells assessed as viable cells at 0.4 uM incubated for 48 hrs by Annexin V-FITC/PI staining based flow cytometric analysis (reference value: 95.84%); type: functional; conditions: read-out: Activity
[3] = biological target: Serine/threonine-protein kinase pim-1 (Homo sapiens) (UniProt P11309); experiment: Inhibition of His-tagged full length recombinant human PIM1 expressed in baculovirus expression system at 1 uM by Selectscreen kinase assay
Chain of Serine/threonine-protein kinase pim-1 (Homo sapiens) (P11309 whole entry, looked up): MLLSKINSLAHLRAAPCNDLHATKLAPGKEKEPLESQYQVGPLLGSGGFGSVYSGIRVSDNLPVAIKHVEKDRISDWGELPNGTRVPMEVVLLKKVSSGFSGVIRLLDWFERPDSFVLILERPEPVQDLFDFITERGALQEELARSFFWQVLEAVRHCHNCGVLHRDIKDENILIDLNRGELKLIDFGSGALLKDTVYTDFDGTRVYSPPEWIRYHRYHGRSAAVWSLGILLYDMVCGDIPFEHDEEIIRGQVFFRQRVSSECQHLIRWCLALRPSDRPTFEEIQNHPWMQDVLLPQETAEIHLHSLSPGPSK
Procedure, shortened: (§1)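 Single-point screen at 1 μM final against a panel of 25 kinases using a commercial profiling service; mean of three independent experiments each run in triplicate.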

[4] = test system: U-87 MG; experiment: Antiproliferative activity against human U-87MG cells assessed as inhibition of cell growth measured after 72 hrs by MTT assay; type: functional, cell-based, U-87MG ATCC
Procedure, shortened: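 Cells were seeded at 4000–5000/well and held 24 h at 37 °C in 5% CO2. Compounds were added at the indicated final concentrations and incubated 72 h. MTT was added (5 mg/mL in PBS, stated as final) for 4 h at 37 °C. Formazan was dissolved in DMSO and absorbance read at 490 nm. The 50% growth-inhibitory concentration is the mean of three independent experiments ± SE.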

[5] = test system: A549; experiment: Antiproliferative activity against human A549 cells assessed as reduction in cell viability measured after 24 to 72 hrs by MTT assay; type: functional, cell-based; conditions: dose 0.1-2.5 µM, time 24-72 hrs
[6] = test system: MDA-MB-231; experiment: Induction of apoptosis in human MDA-MB-231 cells incubated for 48 hrs by Annexin V-FITC/PI staining based flow cytometric analysis; type: functional, cell-based; conditions: dose 0.1-0.4 µM
[7] = biological target: Proto-oncogene tyrosine-protein kinase receptor Ret (Homo sapiens) (UniProt P07949); experiment: Inhibition of GST-tagged human RET cytoplasmic domain expressed in baculovirus expression system at 1 uM by Selectscreen kinase assay; procedure, shortened: as §1
Chain of Proto-oncogene tyrosine-protein kinase receptor Ret (Homo sapiens) (P07949 whole entry, the tested form may be a part): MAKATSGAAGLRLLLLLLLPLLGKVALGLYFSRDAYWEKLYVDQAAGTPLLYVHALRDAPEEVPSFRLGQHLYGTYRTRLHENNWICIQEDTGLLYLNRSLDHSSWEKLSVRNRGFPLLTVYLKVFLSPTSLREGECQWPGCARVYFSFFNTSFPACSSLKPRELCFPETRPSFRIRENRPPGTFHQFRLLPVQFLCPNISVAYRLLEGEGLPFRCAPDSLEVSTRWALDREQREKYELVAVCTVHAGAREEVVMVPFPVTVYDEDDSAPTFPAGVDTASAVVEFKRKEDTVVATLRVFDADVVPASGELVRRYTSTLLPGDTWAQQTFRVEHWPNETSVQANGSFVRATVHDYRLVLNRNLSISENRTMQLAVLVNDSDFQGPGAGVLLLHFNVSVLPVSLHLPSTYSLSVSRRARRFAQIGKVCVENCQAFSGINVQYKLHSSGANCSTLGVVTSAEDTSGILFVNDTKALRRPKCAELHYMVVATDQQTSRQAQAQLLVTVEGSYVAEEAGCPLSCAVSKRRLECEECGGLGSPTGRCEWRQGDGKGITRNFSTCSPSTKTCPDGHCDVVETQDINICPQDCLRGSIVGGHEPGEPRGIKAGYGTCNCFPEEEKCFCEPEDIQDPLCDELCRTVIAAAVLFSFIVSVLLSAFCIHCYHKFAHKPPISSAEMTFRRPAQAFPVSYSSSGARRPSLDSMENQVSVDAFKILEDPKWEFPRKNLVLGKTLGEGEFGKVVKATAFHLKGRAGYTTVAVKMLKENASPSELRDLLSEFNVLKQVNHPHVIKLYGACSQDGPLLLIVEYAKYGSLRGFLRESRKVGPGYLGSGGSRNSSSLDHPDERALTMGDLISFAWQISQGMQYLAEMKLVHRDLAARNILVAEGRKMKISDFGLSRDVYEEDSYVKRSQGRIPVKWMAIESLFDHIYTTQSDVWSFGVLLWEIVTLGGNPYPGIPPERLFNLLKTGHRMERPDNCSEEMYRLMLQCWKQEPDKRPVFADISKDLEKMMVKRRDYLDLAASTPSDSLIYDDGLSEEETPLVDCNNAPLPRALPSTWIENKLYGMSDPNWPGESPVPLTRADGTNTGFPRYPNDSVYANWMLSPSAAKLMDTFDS

[8] = test system: MDA-MB-231; experiment: Induction of apoptosis in human MDA-MB-231 cells assessed as viable cells at 0.2 uM incubated for 48 hrs by Annexin V-FITC/PI staining based flow cytometric analysis (reference value: 95.84%); type: functional; conditions: read-out: Activity
[9] = biological target: Serine/threonine-protein kinase PAK 1 (Homo sapiens) (UniProt Q13153); experiment: Inhibition of GST-tagged full length human PAK1 expressed in baculovirus expression system at 1 uM by Selectscreen kinase assay; procedure, shortened: as §1
Chain of Serine/threonine-protein kinase PAK 1 (Homo sapiens) (Q13153 whole entry): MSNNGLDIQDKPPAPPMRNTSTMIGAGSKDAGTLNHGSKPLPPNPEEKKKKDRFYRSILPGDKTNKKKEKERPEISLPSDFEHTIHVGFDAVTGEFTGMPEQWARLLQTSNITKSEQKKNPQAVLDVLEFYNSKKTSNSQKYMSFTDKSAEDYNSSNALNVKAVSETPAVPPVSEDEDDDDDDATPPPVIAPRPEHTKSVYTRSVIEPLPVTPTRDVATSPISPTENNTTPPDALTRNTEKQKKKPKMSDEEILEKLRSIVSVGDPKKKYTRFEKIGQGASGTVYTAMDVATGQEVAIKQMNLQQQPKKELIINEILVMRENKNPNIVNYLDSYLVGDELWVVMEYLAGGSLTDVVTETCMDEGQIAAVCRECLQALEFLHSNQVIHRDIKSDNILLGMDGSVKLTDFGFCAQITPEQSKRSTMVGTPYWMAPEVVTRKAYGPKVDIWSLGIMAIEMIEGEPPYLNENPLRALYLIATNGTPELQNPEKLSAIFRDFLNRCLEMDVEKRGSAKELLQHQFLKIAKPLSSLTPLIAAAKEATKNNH

[10] = Metabolic stability in rat liver microsomes assessed as parent compound remaining at 1 uM measured after 60 mins in presence of NADPH by LC-MS/MS analysis; type: ADME, Microsome; conditions: read-out: Stabilty
Procedure, shortened: (§2)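 Rat liver microsomes (0.5 mg/mL) were incubated at 37 °C with 1 μM compound in 100 mM potassium phosphate, pH 7.4, with 10 mM MgCl2. Reaction was started with prewarmed NADPH cofactor and sampled at 0, 5, 10, 20, 30 and 60 min. Protein was precipitated with cold acetonitrile and supernatants analysed by LC-MS/MS to give half-life, 1 h remaining and intrinsic clearance.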

[11] = test system: MDA-MB-231; experiment: Induction of cell cycle arrest in human MDA-MB-231 cells assessed as accumulation of cells at S phase at 0.1 uM measured after 48 hrs by PI staining based flow cytometry method (reference value: 39.17%); type: functional
[12] = test system: MDA-MB-231; experiment: Antiproliferative activity against human MDA-MB-231 cells assessed as cell viability at 2.5 uM measured after 72 hrs by MTT assay (reference value: 100%); type: functional; conditions: read-out: Activity
[13] = test system: A549; experiment: Antiproliferative activity against human A549 cells assessed as cell viability at 2.5 uM measured after 72 hrs by MTT assay (reference value: 100%); type: functional; conditions: read-out: Activity
[14] = biological target: Fibroblast growth factor receptor 4 (Homo sapiens) (UniProt P22455); experiment: Inhibition of His-tagged human FGFR4 cytoplasmic domain expressed in baculovirus expression system at 1 uM by Selectscreen kinase assay; procedure, shortened: as §1
Chain of Fibroblast growth factor receptor 4 (Homo sapiens) (P22455 22-802 limits assumed): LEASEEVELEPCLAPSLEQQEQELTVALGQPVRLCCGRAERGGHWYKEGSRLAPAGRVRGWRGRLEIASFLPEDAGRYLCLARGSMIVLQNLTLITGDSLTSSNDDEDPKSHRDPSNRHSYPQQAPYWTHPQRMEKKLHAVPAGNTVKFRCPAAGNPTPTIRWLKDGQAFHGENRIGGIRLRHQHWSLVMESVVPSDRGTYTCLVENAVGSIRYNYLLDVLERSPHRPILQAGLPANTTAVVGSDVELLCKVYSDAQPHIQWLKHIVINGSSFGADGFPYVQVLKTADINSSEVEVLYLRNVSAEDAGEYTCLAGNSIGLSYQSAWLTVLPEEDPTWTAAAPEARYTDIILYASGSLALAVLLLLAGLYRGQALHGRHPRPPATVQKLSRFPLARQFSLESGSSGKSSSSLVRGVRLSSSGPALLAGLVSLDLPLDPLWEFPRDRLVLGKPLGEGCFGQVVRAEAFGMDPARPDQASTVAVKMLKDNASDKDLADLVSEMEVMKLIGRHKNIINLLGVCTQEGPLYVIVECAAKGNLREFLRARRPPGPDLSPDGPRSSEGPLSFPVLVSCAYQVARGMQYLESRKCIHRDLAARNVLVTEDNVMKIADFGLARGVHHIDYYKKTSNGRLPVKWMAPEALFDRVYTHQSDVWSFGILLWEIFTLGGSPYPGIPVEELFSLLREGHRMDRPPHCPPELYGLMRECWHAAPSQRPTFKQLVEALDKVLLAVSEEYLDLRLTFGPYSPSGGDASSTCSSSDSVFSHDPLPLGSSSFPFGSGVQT

[15] = biological target: Dual specificity mitogen-activated protein kinase kinase 1 (Homo sapiens) (UniProt Q02750); experiment: Inhibition of His-tagged full length human MEK1 expressed in baculovirus expression system at 1 uM by Selectscreen kinase assay; procedure, shortened: as §1
[16] = test system: MDA-MB-231; experiment: Induction of apoptosis in human MDA-MB-231 cells assessed as viable cells at 0.1 uM incubated for 48 hrs by Annexin V-FITC/PI staining based flow cytometric analysis (reference value: 95.84%); type: functional; conditions: read-out: Activity
[17] = biological target: Mast/stem cell growth factor receptor Kit (Homo sapiens) (UniProt P10721); experiment: Inhibition of His-tagged human KIT cytoplasmic domain expressed in baculovirus expression system at 1 uM by Selectscreen kinase assay; procedure, shortened: as §1
Chain of Mast/stem cell growth factor receptor Kit (Homo sapiens) (P10721 whole entry, the tested form may be a part): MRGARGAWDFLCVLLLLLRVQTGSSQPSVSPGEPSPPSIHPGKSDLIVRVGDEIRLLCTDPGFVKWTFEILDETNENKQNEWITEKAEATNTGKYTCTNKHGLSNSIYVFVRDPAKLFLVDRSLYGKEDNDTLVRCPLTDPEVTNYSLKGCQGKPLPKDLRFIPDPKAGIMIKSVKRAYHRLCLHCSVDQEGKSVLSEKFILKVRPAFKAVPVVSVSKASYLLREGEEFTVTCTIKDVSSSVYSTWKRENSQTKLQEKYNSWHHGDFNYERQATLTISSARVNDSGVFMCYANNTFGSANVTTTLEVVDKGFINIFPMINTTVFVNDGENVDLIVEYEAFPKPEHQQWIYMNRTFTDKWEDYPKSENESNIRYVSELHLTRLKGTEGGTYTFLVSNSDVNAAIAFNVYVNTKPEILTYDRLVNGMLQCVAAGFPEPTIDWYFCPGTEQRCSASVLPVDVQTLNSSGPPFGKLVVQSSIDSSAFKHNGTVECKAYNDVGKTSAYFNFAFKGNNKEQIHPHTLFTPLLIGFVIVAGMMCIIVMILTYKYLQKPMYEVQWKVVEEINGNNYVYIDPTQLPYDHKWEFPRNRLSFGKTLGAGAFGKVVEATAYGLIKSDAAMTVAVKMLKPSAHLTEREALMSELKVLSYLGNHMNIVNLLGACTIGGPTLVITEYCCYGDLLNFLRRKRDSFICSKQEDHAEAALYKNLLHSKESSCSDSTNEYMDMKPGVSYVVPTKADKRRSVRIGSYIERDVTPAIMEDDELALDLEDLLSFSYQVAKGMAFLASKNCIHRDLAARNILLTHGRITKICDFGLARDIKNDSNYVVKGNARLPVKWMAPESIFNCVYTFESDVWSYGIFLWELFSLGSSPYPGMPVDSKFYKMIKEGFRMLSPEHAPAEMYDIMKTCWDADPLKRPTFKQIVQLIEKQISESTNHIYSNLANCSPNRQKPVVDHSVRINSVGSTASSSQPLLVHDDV

[18] = test system: MDA-MB-231; experiment: Antiproliferative activity against human MDA-MB-231 cells assessed as cell viability at 2.5 uM measured after 48 hrs by MTT assay (reference value: 100%); type: functional; conditions: read-out: Activity
[19] = test system: MDA-MB-231; experiment: Induction of apoptosis in human MDA-MB-231 cells assessed as early apoptotic cells at 0.1 uM incubated for 48 hrs by Annexin V-FITC/PI staining based flow cytometric analysis (reference value: 1.58%); type: functional
[20] = test system: MDA-MB-231; experiment: Antiproliferative activity against human MDA-MB-231 cells assessed as cell viability at 2.5 uM measured after 24 hrs by MTT assay (reference value: 100%); type: functional; conditions: read-out: Activity
[21] = test system: MDA-MB-231; experiment: Induction of apoptosis in human MDA-MB-231 cells assessed as necrotic cells at 0.2 uM incubated for 48 hrs by Annexin V-FITC/PI staining based flow cytometric analysis (reference value: 1.08%); type: functional
[22] = biological target: Serine/threonine-protein kinase Chk1 (Homo sapiens) (UniProt O14757); experiment: Inhibition of His-tagged full length human CHK1 expressed in baculovirus expression system at 1 uM by Selectscreen kinase assay; procedure, shortened: as §1
[23] = biological target: Rho-associated protein kinase 1 (Homo sapiens) (UniProt Q13464); experiment: Inhibition of GST-tagged recombinant human ROCK1 catalytic domain (1-535) expressed in baculovirus expression system at 1 uM by Selectscreen kinase assay; procedure, shortened: as §1
Chain of Rho-associated protein kinase 1 (Homo sapiens) (Q13464 2-1354 limits assumed): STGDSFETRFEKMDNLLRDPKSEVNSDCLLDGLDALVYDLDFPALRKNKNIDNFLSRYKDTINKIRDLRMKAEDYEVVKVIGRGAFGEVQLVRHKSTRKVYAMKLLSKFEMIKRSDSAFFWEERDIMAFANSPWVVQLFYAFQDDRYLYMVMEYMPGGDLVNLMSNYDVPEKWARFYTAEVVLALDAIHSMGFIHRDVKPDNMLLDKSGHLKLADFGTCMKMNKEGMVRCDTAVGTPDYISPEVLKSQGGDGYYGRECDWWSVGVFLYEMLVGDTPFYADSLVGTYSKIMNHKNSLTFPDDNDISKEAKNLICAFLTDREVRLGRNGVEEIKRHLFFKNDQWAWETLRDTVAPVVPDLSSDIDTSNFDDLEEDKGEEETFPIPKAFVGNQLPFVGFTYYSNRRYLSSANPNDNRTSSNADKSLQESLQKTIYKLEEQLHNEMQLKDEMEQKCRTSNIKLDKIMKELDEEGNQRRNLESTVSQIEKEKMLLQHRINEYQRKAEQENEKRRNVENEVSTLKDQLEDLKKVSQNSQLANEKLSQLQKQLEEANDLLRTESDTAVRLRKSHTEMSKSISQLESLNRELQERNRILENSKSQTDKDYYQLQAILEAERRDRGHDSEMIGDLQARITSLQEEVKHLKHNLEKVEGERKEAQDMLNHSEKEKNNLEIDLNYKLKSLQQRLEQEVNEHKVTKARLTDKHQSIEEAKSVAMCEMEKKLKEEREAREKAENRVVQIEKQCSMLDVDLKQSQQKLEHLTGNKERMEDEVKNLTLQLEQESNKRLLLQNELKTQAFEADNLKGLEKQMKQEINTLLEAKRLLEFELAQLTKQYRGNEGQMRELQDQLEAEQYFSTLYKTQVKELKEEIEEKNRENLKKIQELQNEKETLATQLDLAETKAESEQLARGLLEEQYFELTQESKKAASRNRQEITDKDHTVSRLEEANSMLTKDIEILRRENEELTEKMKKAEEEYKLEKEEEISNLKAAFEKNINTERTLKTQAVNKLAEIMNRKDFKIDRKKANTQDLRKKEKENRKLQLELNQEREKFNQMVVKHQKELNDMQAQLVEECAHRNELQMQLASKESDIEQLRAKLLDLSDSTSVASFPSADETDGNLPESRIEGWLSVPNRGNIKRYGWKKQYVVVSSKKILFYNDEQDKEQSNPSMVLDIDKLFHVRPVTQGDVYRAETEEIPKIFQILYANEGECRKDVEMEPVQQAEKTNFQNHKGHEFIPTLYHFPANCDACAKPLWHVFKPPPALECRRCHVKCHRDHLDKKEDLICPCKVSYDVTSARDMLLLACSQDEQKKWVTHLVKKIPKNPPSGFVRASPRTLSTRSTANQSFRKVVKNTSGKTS

[24] = biological target: MAP kinase-interacting serine/threonine-protein kinase 1 (Homo sapiens) (UniProt Q9BUB5); experiment: Inhibition of GST-tagged full length human MKNK1 expressed in insect expression system at 1 uM by Selectscreen kinase assay; procedure, shortened: as §1
[25] = test system: MDA-MB-231; experiment: Induction of cell cycle arrest in human MDA-MB-231 cells assessed as accumulation of cells at G2/M phase at 0.2 uM measured after 48 hrs by PI staining based flow cytometry method (reference value: 17.40%); type: functional
[26] = test system: MDA-MB-231; experiment: Inhibition of cell migration in human MDA-MB-231 cells at 0.15 to 0.6 uM by wound healing assay; type: functional, cell-based; conditions: dose 0.15-0.6 µM, time 24-48 hrs, TDE = time-dependent effect
Procedure, shortened: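 MDA-MB-231 cells (2×10^6/well) were grown to confluence and the monolayer was scratched with a pipette tip. Cells were washed with PBS, kept in serum-free medium and treated with DMSO or compound at 0.15, 0.3 or 0.6 μM for 48 h. Wound closure was photographed by inverted microscope at 24 and 48 h.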

[27] = Intrinsic clearance in rat liver at 1 uM measured after 60 mins in presence of NADPH by LC-MS/MS analysis; type: ADME; conditions: 1 h; procedure, shortened: as §2
[28] = test system: A549; experiment: Antiproliferative activity against human A549 cells assessed as cell viability at 2.5 uM measured after 48 hrs by MTT assay (reference value: 100%); type: functional; conditions: read-out: Activity

- inhibition [3]: 3%
- pIC50 [4]: 6.80
- inhibition [7]: 97%
- inhibition [9]: 67%
- remaining at 1 h, 1 µM [10]: 72.4%
- inhibition [14]: 66%
- inhibition [15]: 27%
- inhibition [17]: 41%
- inhibition [22]: 38%
- inhibition [23]: 33%
- inhibition [24]: 13%
- CLH [27]: 18.6 µL/min/mg
Compound: COc1ccccc1-c1csc2cnc(Nc3ccc(C(=O)NC4CCNCC4)c(F)c3)nc12
- viability at 2.5 µM [1]: 51.5%
- viability at 0.4 µM [2]: 53.8%
- Activity [5]: Dose-dependent effect
- Activity [6]: Dose-dependent effect
- viability at 0.2 µM [8]: 75%
- Activity [11]: 41.96%
- viability at 2.5 µM [12]: 9.1%
- viability at 2.5 µM [13]: 18.8%
- viability at 0.1 µM [16]: 85.5%
- viability at 2.5 µM [18]: 11.9%
- Activity [19]: 7.21%
- viability at 2.5 µM [20]: 52.2%
- Activity [21]: 1.72%
- Activity [25]: 9.49%
- inhibition [26]: Tde
- viability at 2.5 µM [28]: 31%
